miR122 inh: blocks miR-122 activity in Huh7 sensor cells | AID 602342 | Huh7 miR-122 Renilla luciferase sensor, 48 h; neutral wells = 0, positive control = 100 | activation (reporter increase), % at 12.5 µM | 340,000 compounds, 0.3% hits;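 active = mean replicate activation score at least 90 and every replicate individually at or above 90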;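 also: higher luciferase means less miR-122 activity so hits act as miR-122 inhibitors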
E-selectin induc: E-selectin induction on HUVECs; P16581; HUVEC E-selectin immunofluorescence imaging; normalized: neutral wells 0, TNF-alpha wells 100; activation, % at 7.58 µM; 260,000 compounds, 0.37% hits; AID 686992;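 active = mean E-selectin-positive cell signal at least 10% of the positive control, reached in at least 60% of replicates, without over 20% cell loss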
Target sequence (P16581 whole entry, looked up): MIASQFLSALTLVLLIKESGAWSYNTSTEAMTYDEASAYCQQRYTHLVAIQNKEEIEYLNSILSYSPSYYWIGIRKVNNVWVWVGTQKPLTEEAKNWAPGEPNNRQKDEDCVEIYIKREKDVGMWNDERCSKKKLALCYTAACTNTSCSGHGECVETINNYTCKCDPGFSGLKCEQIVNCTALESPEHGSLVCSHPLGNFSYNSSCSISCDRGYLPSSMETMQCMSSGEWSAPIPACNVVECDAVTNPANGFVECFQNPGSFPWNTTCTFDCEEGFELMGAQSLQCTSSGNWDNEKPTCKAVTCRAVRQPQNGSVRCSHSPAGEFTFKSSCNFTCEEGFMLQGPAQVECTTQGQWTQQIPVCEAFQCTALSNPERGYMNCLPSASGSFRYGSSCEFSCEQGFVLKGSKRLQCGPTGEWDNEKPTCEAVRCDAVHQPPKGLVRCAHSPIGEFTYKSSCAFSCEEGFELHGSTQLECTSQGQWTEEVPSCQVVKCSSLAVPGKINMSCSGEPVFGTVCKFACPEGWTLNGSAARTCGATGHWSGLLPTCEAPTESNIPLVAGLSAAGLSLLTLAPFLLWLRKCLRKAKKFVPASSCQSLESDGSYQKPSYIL
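assay system = HUVEC, human umbilical vein endothelial cells | input = 3,000 HUVEC seeded per well | medium = EGM-2 growth medium on 0.1% gelatin-coated wells | dosing = one compound dose added by pin transfer | signal = immunofluorescence imaging | read-out basis = % PE-positive cells | control set = TNF-alpha, DMSO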
DENV2 CPE: protects cells from dengue virus 2 cytopathic effect; CPE inhibition, % at 9.99 µM; DENV2-infected cells, cytopathic effect rescue, plate reader; 350,000 compounds, 1.7% hits; in the data active = CPE inhibition above about 20%, passing the limit was not always enough; tested in BHK-21 cells;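 also: 0% = median of neutral control wells and 100% = median of positive control wells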
rRNA inh HTS: inhibits bacterial ribosomal RNA function over humanized ribosomes; E. coli WT GFP vs humanized-ribosome RFP mutants, fluorescence, 24 h; hits give low values; DMSO median 0, no signal -100; GFP signal change (wild-type ribosome), % (test concentration not listed); 350,000 compounds, 1.6% hits; AID 720706;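 active = significant combined selectivity score with lowered wild-type GFP, culture density cut under 30%, mutant RFP and density less affected; inactive = any of these conditions unmet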
Cneo AK release: Cryptococcus neoformans lysis via adenylate kinase release; AID 651654; 360,000 compounds, 0.2% hits; lysis activity, % at 15 µM; C. neoformans lysis, adenylate kinase release luminescence, 4 h; normalised: neutral wells 0, clomiphene wells 100;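 active = mean lysis activity across replicates of at least 80%, whatever share of replicates individually reach that level; inactive = mean lysis activity below 80%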
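Assay system: C. neoformans cells. Amount: yeast cell density of 5 × 10^6 cells/mL. Technique: AK luminescence. Buffer or medium: YPD. Times: static 4 h at 37 °C with compound, 1 h detection. Dosing: single-point compound dose. Read-out: lysis from increased AK signal.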
Starred values were filed as active, the others as inactive; · = no result given; ! = not confirmed by another sample; [ ] = another dose, or the depositor's remark. A selection: hits, their analogues and other compounds. The true share with any hit is near 3.1%.

SMILES	miR122 inh	E-selectin induc	DENV2 CPE	rRNA inh HTS	Cneo AK release
O=C(c1ccccn1)N1CC(=O)N2[C@@H](CO)[C@@H](c3ccc(C#CCc4ccccc4)cc3)[C@@H]2C1	·	0	12	0	·
O=C(NCC[C@@H]1CC[C@@H](NC(=O)C2CCCC2)[C@@H](CO)O1)c1ccc(F)cc1	-1[16.7 µM]	0	-10	1	4
O=C(N/N=C/c1cccs1)c1ccc(-n2cccc2)cc1	·	·	-1	-23*	·
COc1ccc(NC(=O)Nc2ccc3c(c2)CC(=O)N([C@H](C)CO)C[C@H](C)[C@@H](CN(C)Cc2ccc(C(=O)Nc4ccccc4N)cc2)O3)cc1	·	·	-1	1	·
CCOC(=O)Nc1ccc(NS(=O)(=O)c2ccc(C)cc2)cc1	206*	·	·	·	-1
O=C(/C=C/c1ccccc1)N(Cc1ccc(Cl)cc1)C1CCS(=O)(=O)C1 (stereo not drawn)	-2	0	2	-22*	1
OC[C@@H]1[C@H](c2ccc(-c3ccc(F)cc3)cc2)[C@@H]2CN(Cc3ccccn3)CCCCN12	3[16.7 µM]	0	-8	1	-1
Cc1ccc(Oc2c(CO)c(-c3ccccc3)nn2C)cc1	·	-3	7	-24*	·
CO[C@@H]1CN(C)C(=O)c2ccc(NC(C)=O)cc2OC[C@@H](C)N(S(=O)(=O)c2cn(C)cn2)C[C@@H]1C	·	0	-1	-1	-4
CCCC#Cc1ccc2c(c1)O[C@H](CN(C)C(=O)C1CCC1)[C@H](C)CN([C@H](C)CO)S2(=O)=O	0[16.7 µM]	0	36*	-6	0
Nc1[nH]n2c(=O)cc(-c3ccccc3)nc2c1N=Nc1ccc(S(N)(=O)=O)cc1	·	·	4	-24*	·
COc1ccc(S(=O)(=O)N(C)C[C@@H]2OCCCC[C@H](C)Oc3ccc(NC(=O)CCCN(C)C)cc3C(=O)N([C@@H](C)CO)C[C@H]2C)cc1	-5[16.7 µM]	0	4	2	-2
CC(=O)c1ccc(NC(=O)Nc2ccc(Cl)cc2)cc1	-1	·	15	-12	·
CC(C)C#Cc1cnc2c(c1)C(=O)N([C@@H](C)CO)C[C@@H](C)[C@@H](CN(C)Cc1ccccc1F)O2	10[16.7 µM]	0	1	4	-7
C[C@H](CO)N1C[C@H](C)[C@H](CN(C)S(=O)(=O)c2ccccc2F)Oc2ncc(C#Cc3ccccc3F)cc2C1=O	1[16.7 µM]	0	3	-2	3
CO[C@@H]1CN(C)C(=O)c2ccc(NC(=O)Nc3ccccc3F)cc2OC[C@@H](C)N(S(=O)(=O)CC(F)(F)F)C[C@H]1C	·	0	16	-2	-12
C[C@@H]1CCCCO[C@H](CN(C)C(=O)NC2CCCCC2)[C@H](C)CN([C@H](C)CO)C(=O)c2cc(NC(=O)Cc3ccccc3)ccc2O1	·	0	·	-4	·
Nc1cc(N2CCOCC2)c(Cl)cc1[N+](=O)[O-]	·	2	1	-21*	·
C[C@H]1C/C=C\C[C@H](c2ccc3c(c2)OCO3)NC(=O)[C@H](c2ccccc2)CC(=O)N1	·	·	·	2	·
CCC(=O)NC(c1ccccc1)c1c(O)ccc2ccccc12 (stereo not drawn)	8	0	-4	-32*	5
Cc1ccc(S(=O)(=O)N(C)C[C@@H]2Oc3ncc(Br)cc3C(=O)N([C@@H](C)CO)C[C@H]2C)cc1	61[16.7 µM]	0	·	-3	91*
Cc1noc(C)c1NC(=O)N(C)C[C@H]1Oc2ccc(NC(=O)NC(C)C)cc2CC(=O)N([C@H](C)CO)C[C@@H]1C	2[16.7 µM]	·	5	5	2
COc1ccc(NC(=O)N(C)C[C@H]2OCCCC[C@H](C)Oc3ccc(NS(=O)(=O)c4cn(C)cn4)cc3C(=O)N([C@H](C)CO)C[C@@H]2C)cc1	-1	0	25*!	5	2
CCOC(=O)SC1=N/C(=C\c2ccc(N(C)C)cc2)C(=O)S1	2	·	-4	6	·
O=C(C1CCOCC1)N1C[C@H]2[C@@H](c3ccccc31)[C@H](CO)N2C(=O)Cc1ccccc1	0[16.7 µM]	0	-11	2	4
SMILES	miR122 inh	E-selectin induc	DENV2 CPE	rRNA inh HTS	Cneo AK release
Cc1ccc(S(=O)(=O)Nc2cc(S(=O)(=O)N3CCCCC3)ccc2N2CCOCC2)cc1	5	32*	18	10	·
CC1C(=O)N(Cc2cn(CC3CCCCC3)nn2)CCS(=O)(=O)N1Cc1ccc(-c2ccc(Cl)c(Cl)c2)cc1 (stereo not drawn)	-8	-1	57*	11	·
C[C@H](NC(=O)C[C@@H]1CC[C@@H](NC(=O)Cc2ccccn2)[C@H](CO)O1)c1ccccc1	16[16.7 µM]	0	0	0	0
O=C1C(=Cc2cccs2)Oc2ccccc21	1	0	5	-19*	-1
C[C@@H]1CN([C@@H](C)CO)C(=O)c2cc(-c3ccccc3)cnc2O[C@H]1CN(C)C(=O)C1CCCCC1	-4[16.7 µM]	0	51*	-5	2
CC(OC(=O)c1ccc(O)cc1)C(=O)Nc1nc(-c2ccccc2)cs1 (stereo not drawn)	3	0	38*	-49	-2
COc1cccc(-c2ccc([C@@H]3[C@H](CO)N4CCCCN(C(=O)NC(C)C)C[C@@H]34)cc2)c1	2[16.7 µM]	0	8	-1	-1
C[C@@H]1CN([C@H](C)CO)C(=O)Cc2cc(NC(=O)CCCCCC(=O)Nc3ccccc3N)ccc2O[C@H]1CN(C)Cc1ccc2c(c1)OCO2	-6[16.7 µM]	7	-8	-5	92*
COc1cccc(CN2[C@H](CO)[C@@H](c3ccccc3)C23CN(Cc2ccccc2)C3)c1	·	·	·	-5	·
O=C(C[C@@H]1C[C@H]2c3cc(NC(=O)C4CCC4)ccc3O[C@H]2[C@H](CO)O1)NCc1cc(F)ccc1F	2[16.7 µM]	0	-5	-3	0
Cc1cc(=O)nc2c3ccccc3n(C(C)C(=O)NCCN3CCOCC3)n12 (stereo not drawn)	-3	·	35*	16	-1
CN(C(=O)CSc1nc(N)cc(=O)[nH]1)C1CCCCC1	3	0	13	5	-1
O=C(COc1cccnc1[N+](=O)[O-])Nc1ccccc1Sc1ccccc1	6	·	32*	-18	2
Cc1noc(C)c1S(=O)(=O)Nc1ccc2c(c1)C(=O)N([C@H](C)CO)C[C@@H](C)[C@@H](CN(C)C(=O)Nc1ccc(F)cc1)O2	-4[16.7 µM]	0	·	1	·
N#Cc1ccc(-c2ccc(C3[C@H]4CNC[C@@H]3N4C(=O)NC3CCCCC3)cc2)cc1 (stereo partly drawn)	·	0	23*	-1	·
COc1ccc(OC)c(S(=O)(=O)Nc2ccccc2C(F)(F)F)c1	116*	·	·	·	0
CNC(=O)C[C@@H]1CC[C@@H]2[C@H](COc3ccc(NC(=O)C4CC4)cc3C(=O)N2C)O1	-23[16.7 µM]	0	-6	2	-4
Cc1nn(C)cc1NC(=O)C[C@@H]1CC[C@H]2[C@H](COc3ccc(NC(=O)C4CCC4)cc3C(=O)N2C)O1	5[16.7 µM]	1	·	-2	·
Cc1cc(C)c2c(N)c(C(=O)c3ccc(Br)cc3)oc2n1	·	·	46*	0	·
